Measurements as given in ChEMBL document CHEMBL1152702, “Synthesis and biological evaluation of some new 1,4-dihydropyridines containing different ester substitute and diethyl carbamoyl group as anti-tubercular agents” (Bioorg Med Chem, 2009).
pIC50: −log10 of the molar value. ≈ marks a conversion by molar mass, not a printed value.

What was measured:
[1] = Antagonist activity at calcium channel in guinea pig ileum assessed as inhibition of KCl-induced contraction of ileal longitudinal smooth muscle pretreated 15 mins before KCl challenge; format: functional, tissue-based; details: Cavia porcellus
[2] = system: Mycobacterium tuberculosis; test: Antimycobacterial activity against Mycobacterium tuberculosis H37Rv ATCC 27294 after 21 days by agar proportion method; format: functional; details: 504 h
How it was run: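 Agar proportion method on Middlebrook 7H10 with glycerol and OADC, compounds added from DMSO solutions at […]. H37Rv was grown in 7H9 broth at 37 °C for 4–7 days and adjusted to McFarland no. 1. The 10^-2 and 10^-4 dilutions were the inocula. MIC was read after 21 days at 37 °C under 5–7% CO₂.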

Row | SMILES | pIC50 [1] | MIC [2]
1 | CCN(CC)C(=O)C1=C(C)NC(C)=C(C(=O)OCCCc2ccccc2)C1c1ncc([N+](=O)[O-])n1C (stereo not drawn) | 5.57 | 1 µM (≈ 0.496 µg/mL)
2 | CCN(CC)C(=O)C1=C(C)NC(C)=C(C(=O)OCCc2ccccc2)C1c1ncc([N+](=O)[O-])n1C (stereo not drawn) | 5.62 | 1 µM (≈ 0.482 µg/mL)
3 | CCN(CC)C(=O)C1=C(C)NC(C)=C(C(=O)OCCCCc2ccccc2)C1c1ncc([N+](=O)[O-])n1C (stereo not drawn) | 5.46 | 2 µM (≈ 1.02 µg/mL)
4 | CCN(CC)C(=O)C1=C(C)NC(C)=C(C(=O)OC(C)C)C1c1ncc([N+](=O)[O-])n1C (stereo not drawn) | 4.73 | > 500 µM
5 | CCN(CC)C(=O)C1=C(C)NC(C)=C(C(=O)OC)C1c1ncc([N+](=O)[O-])n1C (stereo not drawn) | 4.49 | > 500 µM
6 | CCOC(=O)C1=C(C)NC(C)=C(C(=O)N(CC)CC)C1c1ncc([N+](=O)[O-])n1C (stereo not drawn) | 4.53 | 250 µM (≈ 101 µg/mL)
7 | CCCOC(=O)C1=C(C)NC(C)=C(C(=O)N(CC)CC)C1c1ncc([N+](=O)[O-])n1C (stereo not drawn) | 4.92 | 2 µM (≈ 0.839 µg/mL)
8 | CCN(CC)C(=O)C1=C(C)NC(C)=C(C(=O)OCc2ccccc2)C1c1ncc([N+](=O)[O-])n1C (stereo not drawn) | 5.38 | 1 µM (≈ 0.468 µg/mL)
9 | CCCCOC(=O)C1=C(C)NC(C)=C(C(=O)N(CC)CC)C1c1ncc([N+](=O)[O-])n1C (stereo not drawn) | 5.07 | 1 µM (≈ 0.434 µg/mL)
10 | COC(=O)C1=C(C)NC(C)=C(C(=O)OC)C1c1ccccc1[N+](=O)[O-] [NIFEDIPINE] | 8.97 | 
11 | CCN(CC)C(=O)C1=C(C)NC(C)=C(C(=O)OCCCCCc2ccccc2)C1c1ncc([N+](=O)[O-])n1C (stereo not drawn) | 4.62 | 2 µM (≈ 1.05 µg/mL)
12 | CO[C@H]1/C=C/O[C@@]2(C)Oc3c(C)c(O)c4c(O)c(c(/C=N/N5CCN(C)CC5)c(O)c4c3C2=O)NC(=O)/C(C)=C\C=C\[C@H](C)[C@H](O)[C@@H](C)[C@@H](O)[C@@H](C)[C@H](OC(C)=O)[C@@H]1C [RIFAMPIN] |  | 1 µM (≈ 0.823 µg/mL)
13 | NNC(=O)c1ccncc1 [ISONIAZID] |  | 1 µM (≈ 0.137 µg/mL)
